These results are taken from ChEMBL document CHEMBL5036324 (J Med Chem, 2021).

Data set [1] in a line: Acute toxicity in BALB/c mouse assessed as white discharge from eyes at 15 to 80 mg/kg, ip administered as single dose. It counts as organism-based. The note with it: in vivo, dose 15-80 mg/kg.
Data set [2] is described as follows: Subacute toxicity in BALB/c mouse assessed as pathological changes in lung at 15 mg/kg, ip administered as single dose by H and E staining based microscopic analysis. Type of data set: organism-based. The following applies: in vivo. The method, boiled down:
(§1)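 Subacute toxicity study in BALB/c mice given ip TLR7/8 agonist. Tissues from treated and control mice were examined by hematoxylin and eosin staining.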

The nature of data set [3]: Aqueous solubility of compound. Type of data set: physicochemical.
Data set [4] is described as follows: Acute toxicity in BALB/c mouse assessed as decrease in locomotor activity at 15 to 80 mg/kg, ip administered as single dose measured after 24 hrs. It counts as organism-based. The following applies: in vivo, dose 15-80 mg/kg.
Data set [5] has as its target Toll-like receptor 2 (Homo sapiens) (UniProt O60603). The experiment in a line: Agonist activity at human TLR2 expressed in HEK-Blue hTLR2 cells assessed as activation of NFkappaB incubated for 6 to 16 hrs by SEAP reporter gene based assay. The following applies: time 6-16 hrs. It counts as cell-based. In outline: (§2)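 HEK293-derived SEAP reporter cells stably expressing the matching human TLR (2, 3, 4, 7, 8 or 9), kept under selection antibiotics. SEAP is driven by an NF-κB/AP-1-inducible promoter. HEK-Blue Null2-k (no TLR7/8) serves as the parental line. Cells were given escalating concentrations of stimuli for 6−16 h, then SEAP was read with HEK-Blue detection at 620 nm.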

Data set [6] can be described thus: Subacute toxicity in BALB/c mouse assessed as pathological changes in liver at 15 mg/kg, ip administered as single dose by H and E staining based microscopic analysis. It counts as organism-based. The note with it: in vivo. The method, boiled down:
as §1

Data set [7] is described as follows: Subacute toxicity in BALB/c mouse assessed as splenomegaly at 15 mg/kg, ip administered as single dose. Type of data set: organism-based. The note with it: in vivo. The method, boiled down: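 Subacute toxicity study in BALB/c mice given ip TLR7/8 agonist. Spleens from treated and control groups were weighed and photographed. Body weight was recorded every day.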

A short description of data set [8]: Acute toxicity in BALB/c mouse assessed as decrease in locomotor activity at 15 to 80 mg/kg, ip administered as single dose. Type of data set: organism-based. The note with it: in vivo, dose 15-80 mg/kg.
A short description of data set [9]: Acute toxicity in BALB/c mouse assessed as body weight loss at 60 mg/kg, ip administered as single dose relative to control. The following applies: in vivo. Type of data set: organism-based.
Data set [10] deals with Toll-like receptor 3 (Homo sapiens) (UniProt O15455). The experiment in a line: Agonist activity at human TLR3 expressed in HEK-Blue hTLR3 cells assessed as activation of NFkappaB incubated for 6 to 16 hrs by SEAP reporter gene based assay. Type of data set: cell-based. The following applies: time 6-16 hrs. The method, boiled down: as §2
Data set [11] concerns the target TLR7 and TLR8 (Homo sapiens) (UniProt Q9NYK1+Q9NR97). The experiment in a line: Agonist activity at human TLR7/8 expressed in human PBMC cells assessed as induction of IFN-alpha production at 0.5 ug/ml incubated for 24 hrs by multiplexed immunoassay. It counts as cell-based. The note with it: filed as agonist, dose 0.5 µg/ml. In outline:
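PBMCs from five healthy donors, at 3.0 × 10⁶ cells/mL, received one compound concentration for 24 h. Cytokines in centrifuged supernatants were measured in duplicate with a multiplex magnetic bead cytokine panel.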

The target of data set [12] is T1, Toll-like receptor 7 (Homo sapiens) (UniProt Q9NYK1).
T1 sequence (whole entry): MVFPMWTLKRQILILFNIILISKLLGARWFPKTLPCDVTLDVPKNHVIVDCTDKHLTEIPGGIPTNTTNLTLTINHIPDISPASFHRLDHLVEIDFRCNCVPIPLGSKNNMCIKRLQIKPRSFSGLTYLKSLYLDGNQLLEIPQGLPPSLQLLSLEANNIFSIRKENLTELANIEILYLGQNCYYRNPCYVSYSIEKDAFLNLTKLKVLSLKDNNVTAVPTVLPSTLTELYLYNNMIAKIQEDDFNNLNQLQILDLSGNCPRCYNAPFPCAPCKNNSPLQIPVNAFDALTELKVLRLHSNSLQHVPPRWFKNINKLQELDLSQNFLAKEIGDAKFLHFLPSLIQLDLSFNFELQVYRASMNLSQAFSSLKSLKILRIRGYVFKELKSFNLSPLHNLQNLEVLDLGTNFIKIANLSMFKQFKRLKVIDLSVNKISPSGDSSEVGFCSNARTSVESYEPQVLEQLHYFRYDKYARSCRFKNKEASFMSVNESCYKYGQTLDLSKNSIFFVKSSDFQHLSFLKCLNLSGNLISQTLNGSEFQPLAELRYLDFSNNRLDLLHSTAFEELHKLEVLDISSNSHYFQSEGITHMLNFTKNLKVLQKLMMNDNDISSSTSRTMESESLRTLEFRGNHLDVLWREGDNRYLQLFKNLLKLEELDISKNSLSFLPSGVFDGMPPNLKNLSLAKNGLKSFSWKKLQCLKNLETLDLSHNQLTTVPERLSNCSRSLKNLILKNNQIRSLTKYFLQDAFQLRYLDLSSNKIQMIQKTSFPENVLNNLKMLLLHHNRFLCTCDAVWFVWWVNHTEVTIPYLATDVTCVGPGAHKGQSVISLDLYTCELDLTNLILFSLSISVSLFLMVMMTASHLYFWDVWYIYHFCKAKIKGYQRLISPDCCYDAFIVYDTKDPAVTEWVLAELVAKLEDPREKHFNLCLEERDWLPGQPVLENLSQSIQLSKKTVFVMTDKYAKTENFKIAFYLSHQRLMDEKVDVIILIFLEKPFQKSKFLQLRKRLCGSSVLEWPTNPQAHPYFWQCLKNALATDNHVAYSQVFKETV
The experiment in a line: Agonist activity at human TLR7 expressed in HEK-Blue hTLR7 cells assessed as activation of NFkappaB incubated for 6 to 16 hrs by SEAP reporter gene based assay. It counts as cell-based. The following applies: filed as agonist, time 6-16 hrs. In outline:
as §2

A short description of data set [13]: Acute toxicity in BALB/c mouse assessed as mild diarrhea at 15 to 80 mg/kg, ip administered as single dose. Type of data set: organism-based. The following applies: in vivo, dose 15-80 mg/kg.

≈ marks a conversion by molar mass, not a printed value. Calls of active or inactive are those of the source. No cut-off for these calls is given here.

Sequence of Toll-like receptor 2 (Homo sapiens) (O60603 whole entry): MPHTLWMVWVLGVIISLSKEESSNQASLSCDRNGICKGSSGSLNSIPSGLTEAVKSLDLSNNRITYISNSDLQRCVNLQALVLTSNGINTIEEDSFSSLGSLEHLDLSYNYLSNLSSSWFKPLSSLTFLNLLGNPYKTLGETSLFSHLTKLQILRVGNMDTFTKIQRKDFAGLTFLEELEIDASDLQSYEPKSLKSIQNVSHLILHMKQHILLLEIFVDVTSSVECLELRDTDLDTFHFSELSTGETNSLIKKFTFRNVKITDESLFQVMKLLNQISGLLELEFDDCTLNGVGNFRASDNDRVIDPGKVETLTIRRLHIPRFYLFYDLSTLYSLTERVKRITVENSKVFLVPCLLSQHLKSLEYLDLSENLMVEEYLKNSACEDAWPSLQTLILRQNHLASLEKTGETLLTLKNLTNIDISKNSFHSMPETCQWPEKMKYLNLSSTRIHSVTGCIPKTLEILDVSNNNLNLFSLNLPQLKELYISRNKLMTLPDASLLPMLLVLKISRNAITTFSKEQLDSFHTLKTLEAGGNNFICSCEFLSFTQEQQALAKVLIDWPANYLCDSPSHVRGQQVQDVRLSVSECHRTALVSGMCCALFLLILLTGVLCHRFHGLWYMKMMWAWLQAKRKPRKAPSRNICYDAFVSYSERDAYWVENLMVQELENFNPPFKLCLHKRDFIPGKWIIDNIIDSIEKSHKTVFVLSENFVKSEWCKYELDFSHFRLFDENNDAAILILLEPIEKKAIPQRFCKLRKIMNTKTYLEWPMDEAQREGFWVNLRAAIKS
Sequence of TLR7 and TLR8 (Homo sapiens) (Q9NR97 whole entry, looked up, one chain of several): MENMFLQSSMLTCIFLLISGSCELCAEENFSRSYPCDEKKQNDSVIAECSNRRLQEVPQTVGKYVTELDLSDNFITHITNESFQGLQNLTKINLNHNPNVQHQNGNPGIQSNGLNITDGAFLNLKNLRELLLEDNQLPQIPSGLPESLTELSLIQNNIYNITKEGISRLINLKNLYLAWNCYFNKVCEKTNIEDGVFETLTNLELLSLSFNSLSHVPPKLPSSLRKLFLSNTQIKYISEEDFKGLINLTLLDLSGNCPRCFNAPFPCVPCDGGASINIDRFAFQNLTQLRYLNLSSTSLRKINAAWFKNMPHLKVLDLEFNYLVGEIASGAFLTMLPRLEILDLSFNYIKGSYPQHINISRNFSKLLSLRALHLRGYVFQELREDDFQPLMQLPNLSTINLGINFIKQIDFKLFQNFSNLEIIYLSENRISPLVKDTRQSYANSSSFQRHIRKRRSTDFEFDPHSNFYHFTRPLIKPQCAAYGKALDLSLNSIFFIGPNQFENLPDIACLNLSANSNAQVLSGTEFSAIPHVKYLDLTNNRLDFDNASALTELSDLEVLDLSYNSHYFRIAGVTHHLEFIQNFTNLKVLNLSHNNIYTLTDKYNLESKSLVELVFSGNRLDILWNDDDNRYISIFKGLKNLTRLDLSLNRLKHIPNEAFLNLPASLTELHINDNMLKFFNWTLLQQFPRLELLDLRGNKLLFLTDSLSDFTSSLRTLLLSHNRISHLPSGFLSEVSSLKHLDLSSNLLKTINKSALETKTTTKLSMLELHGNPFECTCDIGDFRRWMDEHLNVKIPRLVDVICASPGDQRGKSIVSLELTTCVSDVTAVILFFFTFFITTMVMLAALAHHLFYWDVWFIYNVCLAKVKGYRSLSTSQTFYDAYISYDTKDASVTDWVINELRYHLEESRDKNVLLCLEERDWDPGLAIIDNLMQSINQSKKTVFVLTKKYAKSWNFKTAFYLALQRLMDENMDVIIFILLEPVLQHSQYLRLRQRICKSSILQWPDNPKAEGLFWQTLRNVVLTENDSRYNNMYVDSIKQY
Sequence of Toll-like receptor 3 (Homo sapiens) (O15455 whole entry): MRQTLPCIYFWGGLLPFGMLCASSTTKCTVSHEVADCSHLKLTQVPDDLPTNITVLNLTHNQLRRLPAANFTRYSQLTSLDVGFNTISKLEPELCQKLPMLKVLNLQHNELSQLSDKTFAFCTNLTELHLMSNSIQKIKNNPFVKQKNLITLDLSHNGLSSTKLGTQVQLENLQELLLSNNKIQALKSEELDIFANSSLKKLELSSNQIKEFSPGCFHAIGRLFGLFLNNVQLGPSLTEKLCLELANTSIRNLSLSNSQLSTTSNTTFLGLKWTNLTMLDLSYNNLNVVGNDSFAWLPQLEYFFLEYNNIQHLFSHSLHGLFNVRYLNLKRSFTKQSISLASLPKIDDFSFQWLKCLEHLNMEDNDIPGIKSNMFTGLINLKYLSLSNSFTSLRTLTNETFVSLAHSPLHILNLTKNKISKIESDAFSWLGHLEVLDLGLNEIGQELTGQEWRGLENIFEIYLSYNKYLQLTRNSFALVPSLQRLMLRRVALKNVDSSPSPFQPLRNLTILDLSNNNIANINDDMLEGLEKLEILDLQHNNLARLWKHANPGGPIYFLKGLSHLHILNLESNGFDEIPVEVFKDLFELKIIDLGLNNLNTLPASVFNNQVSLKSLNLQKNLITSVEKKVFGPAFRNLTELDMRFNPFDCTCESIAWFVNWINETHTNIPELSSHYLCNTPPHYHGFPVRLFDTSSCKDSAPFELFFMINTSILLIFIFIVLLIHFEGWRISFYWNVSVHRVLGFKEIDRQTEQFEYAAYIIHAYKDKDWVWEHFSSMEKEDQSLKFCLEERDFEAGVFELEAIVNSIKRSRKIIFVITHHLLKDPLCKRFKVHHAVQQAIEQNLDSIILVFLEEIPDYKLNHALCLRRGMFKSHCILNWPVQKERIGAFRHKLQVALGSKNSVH

With `CCCCNc1nc(N)nc2ccc(Cc3ccc(CN(C)C)cc3)nc12`, the Activity result in data set [1] is “Toxic”; in [2], “Non-Toxic”; in data set [4], “Non-Toxic”; in [6], “Non-Toxic”; in data set [7] it was “Toxic”; in data set [8], “Toxic”. Besides, the values for the Activity in data set [9] and in data set [13] were 17.6% and “Toxic”, respectively. This molecule gave a solubility in [3] of 45 µg/mL (≈ 123 µM). Further, the outcome in data set [5] and in data set [10] was inactive. The result in [11] and in data set [12] was Active.

`COCCNc1nc(N)nc2ccc(Cc3ccc(CN(C)C)cc3)nc12`: the Activity entry in data set [1] is listed as “Toxic”; in data set [2] it was “Non-Toxic”; in data set [4], “Non-Toxic”; in [6], “Non-Toxic”; in [7] it was “Toxic”; in [8], “Toxic”. The Activity in data set [9] is 15.3%; in data set [13], “Toxic”. This molecule registered a solubility in data set [3] of 1030 µg/mL (≈ 2810 µM). For the same molecule, the outcome in data set [5] and in [10] was inactive. Further, the result in data set [11] and in data set [12] was Active.
